Measurements collected from several papers.
KIT V559D/V654A: Mast/stem cell growth factor receptor Kit (KIT, Homo sapiens, UniProt P10721, V559D/V654A)
KIT V559D: Mast/stem cell growth factor receptor Kit (KIT, Homo sapiens, UniProt P10721, V559D)
KIT autoinhibited: Mast/stem cell growth factor receptor Kit, autoinhibited (KIT, Homo sapiens, UniProt P10721)
KIT T670I/V559D: Mast/stem cell growth factor receptor Kit (KIT, Homo sapiens, UniProt P10721, T670I/V559D)
KIT L576P: Mast/stem cell growth factor receptor Kit (KIT, Homo sapiens, UniProt P10721, L576P)
KIT: Mast/stem cell growth factor receptor Kit (KIT, Homo sapiens, UniProt P10721)
KIT D816V: Mast/stem cell growth factor receptor Kit (KIT, Homo sapiens, UniProt P10721, D816V)
KIT A829P: Mast/stem cell growth factor receptor Kit (KIT, Homo sapiens, UniProt P10721, A829P)

c1cncc(-c2cccc(Nc3nccc(NC4CCCCC4)n3)c2)c1
remaining binding (KIT V559D/V654A; binding, competition with immobilised ligand; 10 µM): 43%

Cc1cnc(Nc2ccc(C(=O)N3CCC(N4CCCC4)CC3)cc2)nc1-c1cc2ccccc2s1
remaining binding (KIT V559D; binding, competition with immobilised ligand; 1 µM): 0.6%

CN(CCCC(F)(F)F)c1nccc(-c2cnn3ncccc23)n1
remaining binding (KIT autoinhibited; binding; 1 µM): 100%

COc1cnc(Nc2cccc(S(N)(=O)=O)c2)nc1N1CCN(c2ccccc2)C(=O)C1
remaining binding (KIT V559D/V654A; binding, competition with immobilised ligand; 1 µM): 97%

CN1CCN(c2ccc(Nc3nccc(-c4cccc([N+](=O)[O-])c4)n3)cc2C(F)(F)F)CC1
remaining binding (KIT V559D/V654A; binding; 10 µM): 0%

C=CC(=O)N1CCC(C(=O)NCC(=O)N2CCN(c3nc(-c4cnc(N)nc4C(F)F)nc(N4CCOCC4)n3)CC2)CC1
remaining binding (KIT autoinhibited; binding, competition with immobilised ligand; 1 µM): 35%

O=C(NCCCN1CCOCC1)c1ccc(Nc2ncc(Cl)c(-c3ccc(Cl)s3)n2)cc1
remaining binding (KIT V559D/V654A; binding, competition with immobilised ligand; 1 µM): 9.9%

C[C@@H](c1ccc(-n2cnc3c(N)ncnc32)cc1)N1CCc2nn(C)c(Cc3ccccc3)c2C1=O
remaining binding (KIT T670I/V559D; binding, competition with immobilised ligand; 0.1 µM): 99%

Cc1cnn2ncc(-c3ccnc(N(C)C)n3)c2c1
remaining binding (KIT L576P; binding; 1 µM): 100%

CNC(=O)[C@@H]1CC[C@@H](n2c(-c3ccc4cnccc4c3)nc3ccc(C(=O)NCc4cccc(C(N)=O)c4)cc32)C1
remaining binding (KIT; binding, competition with immobilised ligand; 1 µM): 100%

CCN1CCN(Cc2ccc(C(=O)Nc3ccc(C)c(Oc4ccc5c(c4)CC(=O)N5)c3)cc2C(F)(F)F)CC1
remaining binding (KIT autoinhibited; binding, competition with immobilised ligand; 1 µM): 100%

CC1CCCN1c1nccc(-c2cnn3ncccc23)n1 (stereo not drawn)
remaining binding (KIT V559D/V654A; binding; 1 µM): 100%

O=C(c1ccc(Nc2nccc(-c3cc4ccccc4s3)n2)cc1)N1CCC(N2CCCC2)CC1
remaining binding (KIT autoinhibited; binding, competition with immobilised ligand; 1 µM): 66%

O=C(NCc1ncc(C(F)(F)F)cc1Cl)c1ccc2c(c1)C1(CCS(=O)(=O)CC1)[C@H](C1CC1)N2S(=O)(=O)c1ccc(F)cc1
remaining binding (KIT; cell-free assay, competition with immobilised ligand; 1 µM): 100%

O=C(NCC1CCOCC1)c1n[nH]cc1NC(=O)c1c(F)cccc1F
remaining binding (KIT D816V; binding, competition with immobilised ligand; 1 µM): 100%

CC(=O)N1CCC(c2ccc(C(=O)NC3=NCCN3)cc2C(F)(F)F)CC1
remaining binding (KIT D816V; cell-free assay, competition with immobilised ligand; 1 µM): 91%

CN(C)c1nccc(-c2cnc3ncccn23)n1
remaining binding (KIT V559D/V654A; binding; 1 µM): 100%

COc1ccc2c(c1)O[C@@H](c1ccc(OC)c(OC)c1)C[C@H]2NC(=O)C1(c2ccc3c(c2)OC(F)(F)O3)CC1
remaining binding (KIT A829P; cell-free assay, competition with immobilised ligand; 1 µM): 75%

O=C(c1ccc(Nc2ncc(Cl)c(-c3cc4ccccc4s3)n2)cc1)N1CCC(N2CCCC2)CC1
remaining binding (KIT L576P; binding, competition with immobilised ligand; 1 µM): 4.5%

O=C(NS(=O)(=O)c1ccc(NCC2CCOCC2)c([N+](=O)[O-])c1)c1ccc(N2CCN(Cc3ccc(C(F)(F)F)cc3-c3ccc(Cl)cc3)CC2)cc1Oc1cnc2[nH]ccc2c1
remaining binding (KIT V559D; cell-free assay, competition with immobilised ligand; 1 µM): 100%

COc1cnc(Nc2cccc(S(N)(=O)=O)c2)nc1N1CCN(c2ccccc2)CC1
remaining binding (KIT autoinhibited; binding, competition with immobilised ligand; 1 µM): 90%

O=C(N[C@H]1CCCCC/C=C\C2C[C@@]2(C(=O)O)NC(=O)[C@@H]2C[C@@H](Oc3ccncc3)CN2C1=O)OC1CCCC1 (stereo partly drawn)
remaining binding (KIT V559D/V654A; binding, competition with immobilised ligand; 1 µM): 63%

Cc1nc(NC(=O)N2CCC[C@H]2C(N)=O)sc1-c1ccnc(C(C)(C)C(F)(F)F)c1
remaining binding (KIT; binding, competition with immobilised ligand; 10 µM): 100%

O=C(NCCCN1CCOCC1)c1ccc(Nc2nccc(-c3cc4ccccc4s3)n2)cc1
remaining binding (KIT V559D; binding, competition with immobilised ligand; 1 µM): 26%

COc1ccc2c(O[C@@H]3C[C@H]4C(=O)N[C@]5(C(=O)O)CC5/C=C\CCCCC[C@H](NC(=O)OC5CCCC5)C(=O)N4C3)cc(-c3csc(NC(=O)C(C)C)n3)nc2c1C (stereo partly drawn)
remaining binding (KIT T670I/V559D; cell-free assay, competition with immobilised ligand; 1 µM): 76%

O=C(c1ccc(Nc2ncc(Cl)c(-c3ccc(Cl)s3)n2)cc1)N1CCC(N2CCCC2)CC1
remaining binding (KIT T670I/V559D; binding, competition with immobilised ligand; 1 µM): 0.75%

O=C(Nc1cccnn1)N1CC(C/C=C/c2cncc(Oc3ccc(C(F)(F)F)cn3)n2)C1
remaining binding (KIT D816V; cell-free assay, competition with immobilised ligand; 1 µM): 100%

Nc1ncc2c(n1)-c1c([nH]c3ccc(C#CC4CC4)cc13)CCCC2
remaining binding (KIT L576P; binding, competition with immobilised ligand; 1 µM): 100%

c1cnn2ncc(-c3ccnc(N4CCC45COC5)n3)c2c1
remaining binding (KIT V559D; binding; 1 µM): 78%

O=C(Nc1c[nH]nc1C(=O)NC1CCNCC1)c1cc(F)cc(F)c1
remaining binding (Mast/stem cell growth factor receptor Kit (KIT, Homo sapiens, UniProt P10721, D816H); binding, competition with immobilised ligand; 1 µM): 100%

CN(C)c1nccc(-c2cnn3ncccc23)n1
remaining binding (KIT autoinhibited; binding; 1 µM): 88%

CO[C@@H](C)c1c(Nc2ccc([C@@H](N(C)C(=O)C3CCS(=O)(=O)CC3)C(F)(F)F)cc2)cnc2cc(Cl)nn12
remaining binding (KIT T670I/V559D; cell-free assay, competition with immobilised ligand; 1 µM): 82%

C[C@@H]1CCN(c2nccc(-c3cnn4ncccc34)n2)C1
remaining binding (KIT V559D/V654A; binding; 1 µM): 79%

COc1ncc2cc3ccccc3nc2c1C#N
remaining binding (KIT A829P; cell-free assay, competition with immobilised ligand; 5 µM): 100%

CN(c1nccc(-c2cnn3ncccc23)n1)C1CC1
remaining binding (KIT; binding; 1 µM): 89%

CN1CCN(c2ccc(Nc3nccc(-c4ccccc4)n3)cc2C(F)(F)F)CC1
remaining binding (KIT V559D/V654A; binding; 10 µM): 4%
